In ChEMBL document CHEMBL1145462, “In vivo pharmacodynamic activity of the glycopeptide dalbavancin” (Antimicrob Agents Chemother, 2007):
Converted amounts (≈) assume the structure as drawn.

Columns and labels:
[1] = system: Staphylococcus aureus; test: AUC/MBC ratio of Staphylococcus aureus 307109 infected neutropenic mouse thigh infection model at 37 mg/kg, ip administered every 72 hrs by 2-log killing experiment; format: functional; settings: route intraperitoneal
[2] = system: Streptococcus pneumoniae; test: AUC/MIC ratio of Streptococcus pneumoniae 1396 infected neutropenic mouse thigh infection model at 0.52 mg/kg, ip administered every 72 hrs by static effect experiment; format: functional; settings: route intraperitoneal
[3] = system: Staphylococcus aureus; test: Bactericidal activity against […] Staphylococcus aureus ATCC 29213 infected neutropenic Swiss ICR mouse thigh infection model assessed as drug level causing 1-log reduction of bacterial count at 267 mg/kg, ip dosed every 24 hrs; format: functional; settings: route intraperitoneal
[4] = system: Staphylococcus aureus; test: Antibacterial activity against Staphylococcus aureus ATCC 25923 in presence of 95% mouse serum ultrafiltrate; format: functional
Procedure, shortened: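 MIC determined in broth, heat-treated (100°C, 30 min) 95% mouse serum, and 95% mouse serum ultrafiltrate, using arithmetic dilutions of 0.02 mg/liter per tube. Protein binding estimated as (MIC in 95% serum − MIC in ultrafiltrate)/MIC in 95% serum.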

[5] = system: Staphylococcus aureus; test: AUC/MIC ratio of Staphylococcus aureus ATCC 25923 infected neutropenic mouse thigh infection model at 160 mg/kg, ip administered every 72 hrs by static effect experiment; format: functional; settings: route intraperitoneal
[6] = system: Staphylococcus aureus; test: Bactericidal activity against […] Staphylococcus aureus ATCC 29213 infected neutropenic Swiss ICR mouse thigh infection model assessed as drug level causing 2-log reduction of bacterial count at 15 mg/kg, ip dosed every 36 hrs; format: functional; settings: route intraperitoneal
[7] = system: Streptococcus pneumoniae; test: AUC/MIC ratio of Streptococcus pneumoniae 1325 infected neutropenic mouse thigh infection model at 0.83 mg/kg, ip administered every 72 hrs by static effect experiment; format: functional; settings: route intraperitoneal
[8] = Half life in bacterial pathogen-infected neutropenic Swiss ICR mouse thigh infection model at 40 mg/kg, ip; format: ADME, organism-based; design: dose 40 mg/kg, route intraperitoneal; settings: in vivo
Procedure, shortened: (§1)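 Thigh-infected neutropenic mice received single intraperitoneal doses (2.5, 5, 10, 20, 40, 80 mg/kg; 0.2 ml/dose). Blood was drawn by retroorbital aspiration from groups of three mice at 0.5, 1, 2, 4, 6, 24, 48, 72 and 96 h. Plasma levels were measured by microbiologic assay with Bacillus subtilis (detection limit 0.10 mg/liter). Noncompartmental analysis was used: half-life by linear least-squares regression, AUC by trapezoidal rule.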

[9] = system: Streptococcus pneumoniae; test: Antibacterial activity against Streptococcus pneumoniae 1199 by microdilution method; format: functional
Procedure, shortened: (§2)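 MIC and MBC were determined by CLSI broth microdilution, in duplicate on at least two occasions. Staphylococci were grown in Mueller-Hinton broth and agar; pneumococci were plated on sheep blood agar.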

[10] = system: Streptococcus pneumoniae; test: Bactericidal activity against penicillin-susceptible Streptococcus pneumoniae ATCC 10813 infected neutropenic Swiss ICR mouse thigh infection model assessed as drug level causing 2-log reduction of bacterial count at 2.3 mg/kg, ip dosed every 12 hrs; format: functional; settings: route intraperitoneal
Procedure, shortened: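 Neutropenic mice (cyclophosphamide ip 150 mg/kg day −4, 100 mg/kg day −1, then every 48 h) received 0.1 ml log-phase inoculum per thigh under halothane. Intraperitoneal dalbavancin started 2 h later and was given for 6 days at q12h, q24h, q36h or q72h, two mice per regimen. Thigh CFU were counted at 144 h. Endpoint doses relative to start-of-therapy counts came from Hill-model nonlinear regression and are expressed per 24 h.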

[11] = system: Staphylococcus aureus; test: AUC/MBC ratio of Staphylococcus aureus Smith infected neutropenic mouse thigh infection model at 95 mg/kg, ip administered every 72 hrs by 1-log killing experiment; format: functional; settings: route intraperitoneal
[12] = system: Staphylococcus aureus; test: Antibacterial activity against Staphylococcus aureus Smith by microdilution method; format: functional
Procedure, shortened: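 MICs in duplicate on at least two occasions by standard CLSI broth microdilution; S. aureus grown and quantified in Mueller-Hinton broth/agar.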

[13] = system: Staphylococcus aureus; test: AUC/MIC ratio of methicillin-resistant Staphylococcus aureus infected neutropenic mouse thigh infection model at 45.3 mg/kg, ip administered every 24 hrs by 1-log killing experiment; format: functional; settings: route intraperitoneal
[14] = system: Streptococcus pneumoniae; test: AUC/MIC ratio of Streptococcus pneumoniae 1293 infected neutropenic mouse thigh infection model at 1.68 mg/kg, ip administered every 72 hrs by 2-log killing experiment; format: functional; settings: route intraperitoneal
[15] = system: Staphylococcus aureus; test: AUC/MIC ratio of Staphylococcus aureus 31005 infected neutropenic mouse thigh infection model at 127 mg/kg, ip administered every 72 hrs by 2-log killing experiment; format: functional; settings: route intraperitoneal
[16] = system: Staphylococcus aureus; test: AUC/MBC ratio of Staphylococcus aureus 31005 infected neutropenic mouse thigh infection model at 94.6 mg/kg, ip administered every 72 hrs by 1-log killing experiment; format: functional; settings: route intraperitoneal
[17] = system: Streptococcus pneumoniae; test: AUC/MIC ratio of Streptococcus pneumoniae 1199 infected neutropenic mouse thigh infection model at 0.85 mg/kg, ip administered every 72 hrs by 1-log killing experiment; format: functional; settings: route intraperitoneal
[18] = system: Staphylococcus aureus; test: AUC/MBC ratio of Staphylococcus aureus Smith infected neutropenic mouse thigh infection model at 33.5 mg/kg, ip administered every 24 hrs by static effect experiment; format: functional; settings: route intraperitoneal
[19] = system: Staphylococcus aureus; test: AUC/MIC ratio of Staphylococcus aureus 31005 infected neutropenic mouse thigh infection model at 67.7 mg/kg, ip administered every 72 hrs by static effect experiment; format: functional; settings: route intraperitoneal
[20] = system: Staphylococcus aureus; test: AUC/MIC ratio of Staphylococcus aureus Smith infected neutropenic mouse thigh infection model at 73.5 mg/kg, ip administered every 24 hrs by 2-log killing experiment; format: functional; settings: route intraperitoneal
[21] = system: Streptococcus pneumoniae; test: Bactericidal activity against penicillin-susceptible Streptococcus pneumoniae ATCC 10813 infected neutropenic Swiss ICR mouse thigh infection model assessed as drug level causing 1-log reduction of bacterial count at 1.34 mg/kg, ip dosed every 24 hrs; format: functional; settings: route intraperitoneal
[22] = AUC in bacterial pathogen-infected neutropenic Swiss ICR mouse thigh infection model at 20 mg/kg, ip; format: ADME, organism-based; design: dose 20 mg/kg, route intraperitoneal; settings: in vivo; procedure, shortened: as §1
[23] = system: Streptococcus pneumoniae; test: AUC/MIC ratio of Streptococcus pneumoniae 1199 infected neutropenic mouse thigh infection model at 0.72 mg/kg, ip administered every 72 hrs by static effect experiment; format: functional; settings: route intraperitoneal
[24] = system: Staphylococcus aureus; test: AUC/MIC ratio of Staphylococcus aureus Smith infected neutropenic mouse thigh infection model at 50.7 mg/kg, ip administered every 24 hrs by 1-log killing experiment; format: functional; settings: route intraperitoneal
[25] = system: Streptococcus pneumoniae; test: Antibacterial activity against Streptococcus pneumoniae 1325 by microdilution method; format: functional; procedure, shortened: as §2
[26] = system: Staphylococcus aureus; test: AUC/MBC ratio of Staphylococcus aureus ATCC 25923 infected neutropenic mouse thigh infection model at 185 mg/kg, ip administered every 72 hrs by 1-log killing experiment; format: functional; settings: route intraperitoneal
[27] = system: Staphylococcus aureus; test: Bactericidal activity against […] Staphylococcus aureus ATCC 29213 infected neutropenic Swiss ICR mouse thigh infection model assessed as drug level causing 1-log reduction of bacterial count at 10 mg/kg, ip dosed every 72 hrs; format: functional; settings: route intraperitoneal
Procedure, shortened: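 Neutropenic thigh-infected mice were treated ip starting 2 h post-infection for 144 h, with doses given q24h or q72h. Thigh CFU were fitted to a sigmoid Hill Emax model by nonlinear least squares. The dose giving a 1-log10 reduction versus start-of-therapy counts was derived from the fit, together with the free-drug 24-h AUC/MIC.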

[28] = system: Staphylococcus aureus; test: AUC/MBC ratio of methicillin-resistant Staphylococcus aureus infected neutropenic mouse thigh infection model at 85 mg/kg, ip administered every 72 hrs by 2-log killing experiment; format: functional; settings: route intraperitoneal
[29] = AUC in bacterial pathogen-infected neutropenic Swiss ICR mouse thigh infection model at 40 mg/kg, ip; format: ADME, organism-based; design: dose 40 mg/kg, route intraperitoneal; settings: in vivo; procedure, shortened: as §1

CN[C@H]1C(=O)N[C@@H]2Cc3ccc(cc3)Oc3cc4cc(c3O[C@@H]3O[C@H](C(=O)O)[C@@H](O)[C@H](O)[C@H]3NC(=O)CCCCCCCCC(C)C)Oc3ccc(cc3Cl)[C@@H](O)[C@@H]3NC(=O)[C@H](NC(=O)[C@@H]4NC(=O)[C@@H](NC2=O)c2cc(cc(O)c2Cl)Oc2cc1ccc2O)c1ccc(O)c(c1)-c1c(O[C@H]2O[C@H](CO)[C@@H](O)[C@H](O)[C@@H]2O)cc(O)cc1[C@@H](C(=O)NCCCN(C)C)NC3=O [DALBAVANCIN]
Ratio [1]: 14.6 | RatioAUC/MIC [2]: 4 | ED 1-log kill [3]: 267 mg/kg/day | MIC [4]: 500 ng/mL | RatioAUC/MIC [5]: 274 | Activity [6]: 122 | RatioAUC/MIC [7]: 6 | half-life [8]: 9.7 h | MBC [9]: 4 ng/mL (≈ 2.2 nM) | MIC [9]: 4 ng/mL (≈ 2.2 nM) | Activity [10]: 3.5 | Ratio [11]: 78 | MBC [12]: 250 ng/mL (≈ 138 nM) | MIC [12]: 60 ng/mL (≈ 33 nM) | RatioAUC/MIC [13]: 452 | RatioAUC/MIC [14]: 23.8 | RatioAUC/MIC [15]: 364 | Ratio [16]: 163 | RatioAUC/MIC [17]: 12.1 | Ratio [18]: 75 | RatioAUC/MIC [19]: 223 | RatioAUC/MIC [20]: 361 | Activity [21]: 1.54 | AUC [22]: 2260 µg·h/mL | RatioAUC/MIC [23]: 10.3 | RatioAUC/MIC [24]: 248 | MBC [25]: 8 ng/mL (≈ 4.4 nM) | MIC [25]: 8 ng/mL (≈ 4.4 nM) | Ratio [26]: 76.1 | Activity [27]: 31 | Ratio [28]: 70 | AUC [29]: 5360 µg·h/mL
